Reference: ChEMBL document CHEMBL4414563, “Pyrimidine Nucleosides from Streptomyces sp. SSA28” (J Nat Prod, 2019)
Where a name gives a salt, the structure may show the parent alone.

These molecules were tested on HCT-116 (assay: Cytotoxicity against human HCT116 cells assessed as reduction in cell viability after 24 hrs by SRB assay). Settings: HCT-116, 24 h.
Format: functional, cell-based
In short: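 Human colon cancer HCT-116 cells, read out by sulforhodamine B (SRB) staining, with adriamycin as the positive control.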

`CC(C)/C=C/C(=O)Nc1ccn([C@H]2CC[C@H](O[C@H]3O[C@H](C)[C@@H](N(C)C)[C@H](O)[C@H]3O)[C@@H](C)O2)c(=O)n1` and `CCC(C)/C=C/C(=O)Nc1ccn([C@H]2CC[C@H](O[C@H]3O[C@H](C)[C@@H](N(C)C)[C@H](O)[C@H]3O)[C@@H](C)O2)c(=O)n1` (some centres not stated) are within 1.5-fold of each other in IC50: 0.78 µM for the first, 0.89 µM for the second.

Compared with `CC(C)C(=O)Nc1ccc(C(=O)Nc2ccn([C@H]3CC[C@H](O[C@H]4O[C@H](C)[C@@H](N(C)C)[C@H](O)[C@H]4O)[C@@H](C)O3)c(=O)n2)cc1`, `CC(C)CC(=O)Nc1ccn([C@H]2CC[C@H](O[C@H]3O[C@H](C)[C@@H](N(C)C)[C@H](O)[C@H]3O)[C@@H](C)O2)c(=O)n1` is 3.1-fold lower in IC50: 6.63 µM for the first, 2.14 µM for the second.

`C[C@H]1O[C@@H](n2ccc(NC(=O)Cc3ccccc3)nc2=O)CC[C@@H]1O` and `CCC(=O)Nc1ccn([C@H]2CC[C@H](O)[C@@H](C)O2)c(=O)n1` cannot be ordered by IC50: greater than 20 µM for the first, greater than 20 µM for the second.

`CC(C)=CC(=O)Nc1ccn([C@H]2C[C@@H](O)[C@H](O)[C@@H](C)O2)c(=O)n1` and `CC(C)=CCC(=O)Nc1ccn([C@H]2CC[C@H](O)[C@@H](C)O2)c(=O)n1` cannot be ordered by IC50: greater than 20 µM for the first, greater than 20 µM for the second.

`CC(C)/C=C/C(=O)Nc1ccn([C@H]2CC[C@H](O)[C@@H](C)O2)c(=O)n1` and `CC(C)C(=O)Nc1ccn([C@H]2CC[C@H](O)[C@@H](C)O2)c(=O)n1` cannot be ordered by IC50: greater than 20 µM for the first, greater than 20 µM for the second.

`C[C@H]1O[C@@H](n2ccc(NC(=O)CC(C)(C)O)nc2=O)CC[C@@H]1O` and `CC(=O)Nc1ccn([C@H]2CC[C@H](O)[C@@H](C)O2)c(=O)n1` cannot be ordered by IC50: greater than 20 µM for the first, greater than 20 µM for the second.

`CC(=O)C(C)Nc1ccc(C(=O)Nc2ccn([C@H]3CC[C@H](O)[C@@H](C)O3)c(=O)n2)cc1` (some centres not stated) and `CC(C)CCC(=O)Nc1ccn([C@H]2CC[C@H](O)[C@@H](C)O2)c(=O)n1` cannot be ordered by IC50: greater than 20 µM for the first, greater than 20 µM for the second.

Compared with `CC(C)CCC(=O)Nc1ccn([C@H]2CC[C@H](O[C@H]3O[C@H](C)[C@@H](N(C)C)[C@H](O)[C@H]3O)[C@@H](C)O2)c(=O)n1`, `C/C=C(\C)C(=O)Nc1ccn([C@H]2CC[C@H](O[C@H]3O[C@H](C)[C@@H](N(C)C)[C@H](O)[C@H]3O)[C@@H](C)O2)c(=O)n1` is 17-fold higher in IC50: 0.39 µM for the first, 6.45 µM for the second. The first is the more potent here.

`COc1cccc2c1C(=O)c1c(O)c3c(c(O)c1C2=O)C[C@@](O)(C(=O)CO)C[C@@H]3O[C@H]1C[C@H](N)[C@H](O)[C@H](C)O1` [DOXORUBICIN HYDROCHLORIDE] gave an IC50 of 0.06 µM.
